Measured values reported in ChEMBL document CHEMBL4138262, “Antineoplastic Agents. 606. The Betulastatins” (2018).
≈ marks a conversion by molar mass, not a printed value.

Assays:
Assay type in all cases: functional
SF-268 = experiment: Growth inhibition of human SF268 cells after 48 hrs by SRB assay; conditions: SF-268, 48 h
Method in brief: (§1)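 Cells in RPMI1640 with 5% fetal bovine serum were seeded in 96-well plates and incubated 24 h before serial dilutions of compound were added. After 48 h, plates were TCA-fixed, stained with sulforhodamine B and read on a microplate reader. Five serial dilutions were tested, with optical density in duplicate per end point. GI50 was calculated from optical density as the concentration halving net protein increase.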

DU-145 = experiment: Growth inhibition of human DU145 cells after 48 hrs by SRB assay; conditions: DU-145, 48 h; method in brief: as §1
NCI-H460 = experiment: Growth inhibition of human NCI-H460 cells after 48 hrs by SRB assay; conditions: NCI-H460, 48 h; method in brief: as §1
BXPC-3 = experiment: Growth inhibition of human BxPC3 cells after 48 hrs by SRB assay; conditions: BXPC-3, 48 h; method in brief: as §1
KM-20L2 = experiment: Growth inhibition of human KM20L2 cells after 48 hrs by SRB assay; conditions: KM-20L2, 48 h; method in brief: as §1
MCF7 = experiment: Growth inhibition of human MCF7 cells after 48 hrs by SRB assay; conditions: MCF7, 48 h; method in brief: as §1

Row | Structure (SMILES) | GI50 (DU-145) | GI50 (NCI-H460) | GI50 (BXPC-3) | GI50 (MCF7) | GI50 (SF-268) | GI50 (KM-20L2)
1 | C=C(CBr)[C@@H]1CC[C@]2(COC(C)=O)CC[C@]3(C)[C@H](CC[C@@H]4[C@@]5(C)CC[C@H](OC(C)=O)C(C)(C)[C@@H]5CC[C@]43C)[C@@H]12 | > 10 µg/mL | > 10 µg/mL | > 10 µg/mL | > 10 µg/mL | > 10 µg/mL | > 10 µg/mL
2 | C=C(C)[C@@H]1CC[C@]2(C=O)CC[C@]3(C)[C@H](CC[C@@H]4[C@@]5(C)CC[C@H](OC(C)=O)C(C)(C)[C@@H]5CC[C@]43C)[C@@H]12 | > 10 µg/mL | > 10 µg/mL | > 10 µg/mL | > 10 µg/mL | > 10 µg/mL | > 10 µg/mL
3 | C=C(CN=[N+]=[N-])[C@@H]1CC[C@]2(COC(C)=O)CC[C@]3(C)[C@H](CC[C@@H]4[C@@]5(C)CC[C@H](OC(C)=O)C(C)(C)[C@@H]5CC[C@]43C)[C@@H]12 | > 10 µg/mL | > 10 µg/mL | > 10 µg/mL | > 10 µg/mL | > 10 µg/mL | > 10 µg/mL
4 | C=C(CNC(=O)[C@H](C)[C@@H](OC)[C@@H]1CCCN1C(=O)OC(C)(C)C)[C@@H]1CC[C@]2(COC(C)=O)CC[C@]3(C)[C@H](CC[C@@H]4[C@@]5(C)CC[C@H](OC(C)=O)C(C)(C)[C@@H]5CC[C@]43C)[C@@H]12 | > 10 µg/mL | > 10 µg/mL | > 10 µg/mL | > 10 µg/mL | 5.9 µg/mL (≈ 7.27 µM) | 7 µg/mL (≈ 8.63 µM)
5 | C=C(C)[C@@H]1CC[C@]2(/C=N/O)CC[C@]3(C)[C@H](CC[C@@H]4[C@@]5(C)CC[C@H](OC(C)=O)C(C)(C)[C@@H]5CC[C@]43C)[C@@H]12 | > 10 µg/mL | 4.1 µg/mL (≈ 8.24 µM) | 15.5 µg/mL (≈ 31.1 µM) | 4.5 µg/mL (≈ 9.04 µM) | 13.2 µg/mL (≈ 26.5 µM) | 5.1 µg/mL (≈ 10.2 µM)
6 | C=C(C)[C@@H]1CC[C@]2(COC(C)=O)CC[C@]3(C)[C@H](CC[C@@H]4[C@@]5(C)CC[C@H](NC(=O)[C@H](C)[C@@H](OC)[C@@H]6CCCN6C(=O)OC(C)(C)C)C(C)(C)[C@@H]5CC[C@]43C)[C@@H]12 | > 10 µg/mL | > 10 µg/mL | > 10 µg/mL | > 10 µg/mL | > 10 µg/mL | > 10 µg/mL
7 | C=C(CNC(=O)[C@H](C)[C@@H](OC)[C@@H]1CCCN1C(=O)OC(C)(C)C)[C@@H]1CC[C@]2(CO)CC[C@]3(C)[C@H](CC[C@@H]4[C@@]5(C)CC[C@H](O)C(C)(C)[C@@H]5CC[C@]43C)[C@@H]12 | > 10 µg/mL | > 10 µg/mL | > 10 µg/mL | 9 µg/mL (≈ 12.4 µM) | > 10 µg/mL | > 10 µg/mL
8 | C=C(C)[C@@H]1CC[C@]2(CNC(=O)[C@H](C)[C@@H](OC)[C@@H]3CCCN3C(=O)OC(C)(C)C)CC[C@]3(C)[C@H](CC[C@@H]4[C@@]5(C)CC[C@H](OC(C)=O)C(C)(C)[C@@H]5CC[C@]43C)[C@@H]12 | > 10 µg/mL | > 10 µg/mL | > 10 µg/mL | > 10 µg/mL | > 10 µg/mL | > 10 µg/mL
9 | C=C(C)[C@@H]1CC[C@]2(CNC(=O)[C@H](C)[C@@H](OC)[C@@H]3CCCN3C(=O)C[C@@H](OC)[C@H]([C@@H](C)CC)N(C)C(=O)[C@@H](NC(=O)[C@H](C(C)C)N(C)C)C(C)C)CC[C@]3(C)[C@H](CC[C@@H]4[C@@]5(C)CC[C@H](OC(C)=O)C(C)(C)[C@@H]5CC[C@]43C)[C@@H]12 | 3.7 µg/mL (≈ 3.48 µM) | 4.2 µg/mL (≈ 3.95 µM) | 4.1 µg/mL (≈ 3.85 µM) | 3.6 µg/mL (≈ 3.38 µM) | 2.6 µg/mL (≈ 2.44 µM) | 2.4 µg/mL (≈ 2.25 µM)
10 | C=C(CNC(=O)[C@H](C)[C@@H](OC)[C@@H]1CCCN1C(=O)C[C@@H](OC)[C@H]([C@@H](C)CC)N(C)C(=O)[C@@H](NC(=O)[C@H](C(C)C)N(C)C)C(C)C)[C@@H]1CC[C@]2(COC(C)=O)CC[C@]3(C)[C@H](CC[C@@H]4[C@@]5(C)CC[C@H](OC(C)=O)C(C)(C)[C@@H]5CC[C@]43C)[C@@H]12 | 3 µg/mL (≈ 2.67 µM) | > 10 µg/mL | 8 µg/mL (≈ 7.13 µM) | 6.3 µg/mL (≈ 5.61 µM) | 4 µg/mL (≈ 3.56 µM) | 4 µg/mL (≈ 3.56 µM)
11 | C=C(C)[C@@H]1CC[C@]2(COC(C)=O)CC[C@]3(C)[C@H](CC[C@@H]4[C@@]5(C)CC/C(=N/O)C(C)(C)[C@@H]5CC[C@]43C)[C@@H]12 | > 10 µg/mL | > 10 µg/mL | 10.4 µg/mL (≈ 20.9 µM) | 5.9 µg/mL (≈ 11.9 µM) | > 10 µg/mL | 14.1 µg/mL (≈ 28.3 µM)
12 | C=C(C)[C@@H]1CC[C@]2(CO)CC[C@]3(C)[C@H](CC[C@@H]4[C@@]5(C)CC[C@H](O)C(C)(C)[C@@H]5CC[C@]43C)[C@@H]12 [BETULIN] | > 10 µg/mL | 7.4 µg/mL (≈ 16.7 µM) | 9.3 µg/mL (≈ 21 µM) | > 10 µg/mL | > 10 µg/mL | > 10 µg/mL

Stronger by GI50 (DU-145), values ahead:

Row | GI50 (DU-145) | GI50 (NCI-H460) | GI50 (BXPC-3) | GI50 (MCF7) | Structure (SMILES) | GI50 (SF-268) | GI50 (KM-20L2)
13 | 0.13 µg/mL (≈ 0.269 µM) | 0.21 µg/mL (≈ 0.434 µM) | 1.1 µg/mL (≈ 2.27 µM) | 0.2 µg/mL (≈ 0.413 µM) | C=C(C)[C@@H]1CC[C@]2(COC(C)=O)CC[C@]3(C)[C@H](CC[C@@H]4[C@@]5(C)CC[C@H](N)C(C)(C)[C@@H]5CC[C@]43C)[C@@H]12 | 0.21 µg/mL (≈ 0.434 µM) | 0.35 µg/mL (≈ 0.723 µM)
14 | 0.06 µg/mL (≈ 0.0556 µM) | 0.6 µg/mL (≈ 0.556 µM) | 0.31 µg/mL (≈ 0.287 µM) | 0.21 µg/mL (≈ 0.195 µM) | CC[C@H](C)[C@@H]([C@@H](CC(=O)N1CCC[C@H]1[C@H](OC)[C@@H](C)C(=O)NCCN1C(=O)[C@]23CCC(C)(C)C1[C@@H]2[C@H]1CC[C@@H]2[C@@]4(C)CC[C@H](O)C(C)(C)[C@@H]4CC[C@@]2(C)[C@]1(C)CC3)OC)N(C)C(=O)[C@@H](NC(=O)[C@H](C(C)C)N(C)C)C(C)C | 0.09 µg/mL (≈ 0.0834 µM) | 0.22 µg/mL (≈ 0.204 µM)
15 | 0.4 µg/mL (≈ 0.391 µM) | 2.1 µg/mL (≈ 2.05 µM) | 2 µg/mL (≈ 1.96 µM) | 0.7 µg/mL (≈ 0.685 µM) | C=C(C)[C@@H]1CC[C@]2(CO)CC[C@]3(C)[C@H](CC[C@@H]4[C@@]5(C)CC[C@H](NC(=O)[C@H](C)[C@@H](OC)[C@@H]6CCCN6C(=O)C[C@@H](OC)[C@H]([C@@H](C)CC)N(C)C(=O)[C@@H](NC(=O)[C@H](C(C)C)N(C)C)C(C)C)C(C)(C)[C@@H]5CC[C@]43C)[C@@H]12 | 0.4 µg/mL (≈ 0.391 µM) | 0.85 µg/mL (≈ 0.831 µM)
16 | 2.1 µg/mL (≈ 4.59 µM) | 4 µg/mL (≈ 8.74 µM) | 3 µg/mL (≈ 6.55 µM) | 3.1 µg/mL (≈ 6.77 µM) | C=C(CN)[C@@H]1CC[C@]2(CO)CC[C@]3(C)[C@H](CC[C@@H]4[C@@]5(C)CC[C@H](O)C(C)(C)[C@@H]5CC[C@]43C)[C@@H]12 | 4.2 µg/mL (≈ 9.18 µM) | 2.9 µg/mL (≈ 6.34 µM)
17 | 0.4 µg/mL (≈ 0.391 µM) | > 1 µg/mL | 0.6 µg/mL (≈ 0.587 µM) | 0.4 µg/mL (≈ 0.391 µM) | C=C(C)[C@@H]1CC[C@]2(CNC(=O)[C@H](C)[C@@H](OC)[C@@H]3CCCN3C(=O)C[C@@H](OC)[C@H]([C@@H](C)CC)N(C)C(=O)[C@@H](NC(=O)[C@H](C(C)C)N(C)C)C(C)C)CC[C@]3(C)[C@H](CC[C@@H]4[C@@]5(C)CC[C@H](O)C(C)(C)[C@@H]5CC[C@]43C)[C@@H]12 | 0.3 µg/mL (≈ 0.293 µM) | 0.31 µg/mL (≈ 0.303 µM)
18 | 0.04 µg/mL (≈ 0.0385 µM) | 0.5 µg/mL (≈ 0.481 µM) | 0.4 µg/mL (≈ 0.385 µM) | 0.08 µg/mL (≈ 0.077 µM) | C=C(CNC(=O)[C@H](C)[C@@H](OC)[C@@H]1CCCN1C(=O)C[C@@H](OC)[C@H]([C@@H](C)CC)N(C)C(=O)[C@@H](NC(=O)[C@H](C(C)C)N(C)C)C(C)C)[C@@H]1CC[C@]2(CO)CC[C@]3(C)[C@H](CC[C@@H]4[C@@]5(C)CC[C@H](O)C(C)(C)[C@@H]5CC[C@]43C)[C@@H]12 | 0.04 µg/mL (≈ 0.0385 µM) | 0.09 µg/mL (≈ 0.0867 µM)
19 | 1.8 µg/mL (≈ 3.72 µM) | 1.9 µg/mL (≈ 3.93 µM) | 1.9 µg/mL (≈ 3.93 µM) | 1.8 µg/mL (≈ 3.72 µM) | C=C(C)[C@@H]1CC[C@]2(CN)CC[C@]3(C)[C@H](CC[C@@H]4[C@@]5(C)CC[C@H](OC(C)=O)C(C)(C)[C@@H]5CC[C@]43C)[C@@H]12 | 1.8 µg/mL (≈ 3.72 µM) | 1.9 µg/mL (≈ 3.93 µM)
20 | 1.3 µg/mL (≈ 2.69 µM) | 6 µg/mL (≈ 12.4 µM) | > 10 µg/mL | 2.1 µg/mL (≈ 4.34 µM) | C=C(C)[C@@H]1CC[C@]2(COC(C)=O)CC[C@]3(C)[C@H](CC[C@@H]4[C@@]5(C)CC[C@@H](N)C(C)(C)[C@@H]5CC[C@]43C)[C@@H]12 | 1.2 µg/mL (≈ 2.48 µM) | 3 µg/mL (≈ 6.2 µM)
21 | 2.5 µg/mL (≈ 2.35 µM) | > 10 µg/mL | 10 µg/mL (≈ 9.39 µM) | 4.1 µg/mL (≈ 3.85 µM) | C=C(C)[C@@H]1CC[C@]2(COC(C)=O)CC[C@]3(C)[C@H](CC[C@@H]4[C@@]5(C)CC[C@H](NC(=O)[C@H](C)[C@@H](OC)[C@@H]6CCCN6C(=O)C[C@@H](OC)[C@H]([C@@H](C)CC)N(C)C(=O)[C@@H](NC(=O)[C@H](C(C)C)N(C)C)C(C)C)C(C)(C)[C@@H]5CC[C@]43C)[C@@H]12 | 3.8 µg/mL (≈ 3.57 µM) | 7 µg/mL (≈ 6.58 µM)
22 | 0.39 µg/mL (≈ 0.348 µM) | 5.1 µg/mL (≈ 4.55 µM) | 3.8 µg/mL (≈ 3.39 µM) | 3.6 µg/mL (≈ 3.21 µM) | CC[C@H](C)[C@@H]([C@@H](CC(=O)N1CCC[C@H]1[C@H](OC)[C@@H](C)C(=O)NCCN1C(=O)[C@]23CCC(C)(C)C1[C@@H]2[C@H]1CC[C@@H]2[C@@]4(C)CC[C@H](OC(C)=O)C(C)(C)[C@@H]4CC[C@@]2(C)[C@]1(C)CC3)OC)N(C)C(=O)[C@@H](NC(=O)[C@H](C(C)C)N(C)C)C(C)C | 1.3 µg/mL (≈ 1.16 µM) | 3.1 µg/mL (≈ 2.76 µM)
